One molecule from ChEMBL document CHEMBL3414472, “Synthesis, SAR, and series evolution of novel oxadiazole-containing 5-lipoxygenase activating protein inhibitors: discovery of 2-[4-(3-{(r)-1-[4-(2-amino-pyrimidin-5-yl)-phenyl]-1-cyclopropyl-ethyl}-[1,2,4]oxadiazol-5-yl)-pyrazol-1-yl]-N,N-dimethyl-acetamide (BI 665915)” (J Med Chem, 2015) can be followed below.

For this data set, the target named is CYP3A4 (Homo sapiens, UniProt P08684). As to the kind of experiment: Induction of CYP3A4 in human hepatocytes using midazolam as substrate assessed as formation of 1'-hydroxymidazolam up to 30 uM preincubated for 48 hrs followed by substrate addition measured up to 120 mins relative to control. Format: ADME, cell-based, Hepatocyte. Conditions: probe midazolam, read-out: FC. The gist of the method: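 Freshly plated, sandwich-cultured, single-donor human hepatocytes were exposed to compound or rifampicin (25 µM) for 48 h, with medium and dosing agent renewed every 24 h. The linear slope of 1'-hydroxymidazolam formation over time (to 120 min) was determined. Fold induction is the compound slope divided by the solvent control slope.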
CYP3A4, sequence (P08684 whole entry): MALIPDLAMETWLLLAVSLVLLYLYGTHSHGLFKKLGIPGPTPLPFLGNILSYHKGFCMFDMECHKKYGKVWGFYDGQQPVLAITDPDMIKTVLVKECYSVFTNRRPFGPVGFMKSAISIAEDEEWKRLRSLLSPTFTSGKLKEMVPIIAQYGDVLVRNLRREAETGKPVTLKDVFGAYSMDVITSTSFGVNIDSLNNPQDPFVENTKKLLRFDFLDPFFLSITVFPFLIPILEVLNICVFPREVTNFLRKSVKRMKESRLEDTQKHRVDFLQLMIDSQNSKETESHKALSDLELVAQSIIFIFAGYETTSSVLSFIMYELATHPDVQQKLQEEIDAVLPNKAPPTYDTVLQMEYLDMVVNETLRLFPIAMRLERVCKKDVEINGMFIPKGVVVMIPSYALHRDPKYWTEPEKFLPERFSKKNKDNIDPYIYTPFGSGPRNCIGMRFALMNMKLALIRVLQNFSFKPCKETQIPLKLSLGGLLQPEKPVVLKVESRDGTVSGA

As for `CN(C)C(=O)Cn1cc(-c2nc([C@@](C)(c3ccc(-c4cnc(N)nc4)cc3)C3CC3)no2)cn1` [BI 665915], the fold induction at 2 h is 2.
